Screening data from PubChem BioAssay.
NadD block: NadD (S. aureus) enzyme inhibition. 0.78% of 360,000 active. inhibition, % at 20 µM. purified NadD enzyme, colorimetric absorbance read-out. AID 602399; in the data active = inhibition above about 26%
rCAG RNA binder: binds r(CAG) RNA repeats; r(CAG) RNA repeat, TO-PRO-1 dye displacement fluorescence; inhibition, % at 3 µM; 1.3% of 370,000 active; AID 651821;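 active = inhibition above the plate cutoff, the mean of all test compounds on that plate plus 3 SD, cut at about 35% in these data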;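 also: 0% = DMSO alone and 100% = 100 µM mitoxantrone as full dye displacement; higher means more dye released from RNA so lower well fluorescence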
LMPTP inh: blocks human LMPTP phosphatase | inhibition, % at 20 µM | AID 651560 | P24666 | 0.22% of 360,000 active | recombinant LMPTP-A, OMFP fluorogenic substrate, fluorescence intensity;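 active = compounds that cut the enzyme signal by at least half of the control window in the single-dose screen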;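 also: plate controls were DMSO wells with enzyme plus substrate for no effect and substrate without enzyme for full effect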
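Test system – LMPTP-A enzyme · Amount – LMPTP-A at 0.625 nM final in the reaction · Buffer or medium – Bis-Tris pH 6.0, DTT, detergent · Reagent – OMFP 400 µM · Doses – single 20 µM dose · Schedule – reaction 50 min, room temperature, dark · Detection – fluorescence intensity of OMFP turnover product · Evaluation – percent inhibition versus substrate-only and uninhibited controls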
STEP inh: inhibitors of human striatal-enriched phosphatase STEP; P54829; recombinant STEP, OMFP fluorogenic substrate, fluorescence; inhibition, % at 20 µM; 0.25% of 360,000 active;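 active = inhibition at 20 µM, scaled per plate between control wells, above about 37%, limit read from the data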;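 also: 0% = DMSO with enzyme and substrate and 100% = substrate only without enzyme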
Target sequence (P54829 whole entry, looked up): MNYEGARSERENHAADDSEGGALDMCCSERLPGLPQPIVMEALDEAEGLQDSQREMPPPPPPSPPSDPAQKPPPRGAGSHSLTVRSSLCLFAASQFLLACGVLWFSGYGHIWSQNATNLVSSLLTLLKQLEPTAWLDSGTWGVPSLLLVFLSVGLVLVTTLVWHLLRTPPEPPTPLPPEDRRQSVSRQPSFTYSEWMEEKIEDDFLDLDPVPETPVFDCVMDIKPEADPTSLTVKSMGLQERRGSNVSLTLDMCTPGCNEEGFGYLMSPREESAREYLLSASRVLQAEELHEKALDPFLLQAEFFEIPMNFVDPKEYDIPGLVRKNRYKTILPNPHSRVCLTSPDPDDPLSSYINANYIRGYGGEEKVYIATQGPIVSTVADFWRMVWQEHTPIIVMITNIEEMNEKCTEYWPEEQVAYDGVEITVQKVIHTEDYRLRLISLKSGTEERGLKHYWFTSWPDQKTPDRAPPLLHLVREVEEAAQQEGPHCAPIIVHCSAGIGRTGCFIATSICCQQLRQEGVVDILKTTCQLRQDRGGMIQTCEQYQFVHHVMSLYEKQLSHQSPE
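System: isolated STEP enzyme; schedule: 20 min enzyme reaction at room temperature, protected from light; medium: Bis-Tris buffer pH 6.0, 2.5 mM DTT, 0.005% Tween 20; signal: fluorescence, 480/540 nm; dosing: single compound dose of 20 µM, 1% DMSO final; also added: OMFP substrate, 25 µM final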
Scp1 inh: blocks human Scp-1 phosphatase activity | Q9GZU7 | inhibition, % at 20 µM | AID 493091 | Recombinant Scp1, phosphopeptide, malachite green phosphate absorbance | 0.88% of 340,000 active;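 active = inhibition above about 50% at 20 µM, limit read from the data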;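 also: plate controls were DMSO wells with enzyme for no effect and wells lacking enzyme for full effect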
Target sequence (Q9GZU7 76-261 limits assumed): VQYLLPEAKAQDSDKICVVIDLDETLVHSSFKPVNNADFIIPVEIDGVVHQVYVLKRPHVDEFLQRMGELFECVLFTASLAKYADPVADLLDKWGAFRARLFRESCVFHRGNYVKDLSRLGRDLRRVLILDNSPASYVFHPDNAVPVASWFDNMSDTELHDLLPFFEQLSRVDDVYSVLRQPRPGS
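Test system: SCP-1 catalytic domain; Buffer or medium: Acidic Tris acetate buffer with magnesium and detergent; Also added: Phosphorylated 17-residue peptide substrate; Compound: single 20 µM dose, 1% DMSO; Schedule: enzyme reaction 45 min at room temperature, colour 5 min, stabilisation 30 min; Signal: Phosphate-binding colour reagent, absorbance read at 630 nm.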
rCAG bind conf: r(CAG) RNA repeat binding, confirmation | shares compounds with rCAG RNA binder | TO-PRO-1 dye displacement fluorescence | inhibition, % at 3 µM | 70% of 4,300 active | AID 652065;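 active = inhibition above a per-plate cutoff, the mean inhibition of sample wells plus 3 SD, cut at about 35% in these data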;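 also: loss of TO-PRO-1 fluorescence as compound displaces dye from 1x1 AA loop RNA; 0% = DMSO only wells and 100% = 100 µM mitoxantrone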
DNA CAG counter: DNA CAG dye complex inhibition counter-screen; shares compounds with rCAG RNA binder; d(CAG) DNA oligo TO-PRO-1 dye displacement, fluorescence; 94% of 4,300 active; inhibition, % at 3 µM;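 active = inhibition above its plate's cutoff, the mean test-well inhibition plus 3 SD, cut at about 4.8% in these data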;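 also: 0% = DNA dye mix with DMSO and 100% = 100 µM mitoxantrone; hits displace the dye from DNA and so lower well fluorescence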
Numbers without * were called inactive; . = no result shown. An excerpt weighted towards active compounds, which were near 2.6% of everything screened.

SMILES | NadD block | rCAG RNA binder | LMPTP inh | STEP inh | Scp1 inh | rCAG bind conf | DNA CAG counter
CCN1CCN(CCC(=O)Nc2ccc(Br)cc2)CC1 | -1 | -5 | -3 | 0 | 5 | . | .
Cc1cc(Br)cn2c(Cc3ccccc3C(F)(F)F)c(-c3ccccc3)nc12 | 17 | 6 | 3 | . | . | . | .
CCn1c(SCc2ccccc2Cl)nnc1-c1ccccc1OC | . | 0 | . | . | . | . | .
N#Cc1cccc(C(=O)N2CCC(Oc3cccnc3)CC2)c1 | . | -2 | . | . | . | . | .
Cc1ccc(Cn2cc(CN3[C@H](c4ccccc4)COc4cc(Br)ccc4S3(=O)=O)nn2)cc1 | . | 66* | . | . | . | 51* | 19*
O=C/C(=C\Nc1ccc(Cl)cn1)c1nc2ccccc2o1 | -2 | 4 | 8 | 4 | 1 | . | .
CC(=O)c1sc2nc(CSc3nnnn3-c3ccccc3)[nH]c(=O)c2c1C | 18 | 39* | 26 | -2 | 33 | 49* | 29*
O=C(Cc1csc(NC(=O)Nc2ccc(Cl)cc2)n1)NCc1ccccn1 | -3 | 30 | 1 | -1 | -6 | . | .
COC(=O)c1ccc(N2C(c3cc(OC)cc(OC)c3)=Cc3ccc(OC)cc3C2CC(=O)c2ccco2)cc1 (centres undefined) | 22 | 11 | 2 | . | . | . | .
CN(Cc1ccc2c(c1)CCCN2C)C(=O)[C@@H](Cc1ccccc1)NC(=O)[C@H]1O[C@@H](n2ccc(=O)[nH]c2=O)[C@H](O)[C@@H]1O | . | 6 | . | . | . | . | .
Cc1cc(/C=C2/C(=N)N3C(=NC2=O)SN=C3S(C)(=O)=O)c(C)n1-c1ccccc1F | 10 | 80* | 2 | -1 | -1 | 83* | 56*
O=C(CCc1ccccc1)N[C@H]1[C@@H](OC(=O)c2ccco2)CCC[C@]12C(=O)N(Cc1ccccc1)c1ccccc12 | . | 4 | . | . | . | . | .
O=C(COC(=O)c1cc(Br)ccc1O)Nc1ccc2c(c1)OCCO2 | -5 | 6 | 1 | -1 | 1 | . | .
CC1(C(=O)NS(=O)(=O)c2ccc(Cl)s2)CCN1C(=O)Cc1ccc(-c2ccccc2)cc1 (centres undefined) | 3 | 74* | -2 | -2 | . | 75* | 38*
COc1cc(/C=N/Nc2nc(C)nc3c2cnn3-c2ccccc2)ccc1O | 9 | 41* | 5 | -4 | 6 | 27 | 9.7*
CC(C)Cn1nc(NS(=O)(=O)c2cccc3nonc23)c2cc3ccccc3nc21 | 10 | 53* | 0 | 0 | 1 | 39* | 12*
O=c1cc(-c2ccccc2)[nH]n1-c1nc2ccccc2[nH]1 | -3 | 65* | 0 | 9 | 11 | 16 | 9.1*
CS(=O)(=O)c1ccc2c(c1)sc1nc(=O)c(/C=C3/C=CC(=O)C(O)=C3)c(N)n12 | 3 | 39* | 30 | 12 | 71* | 48* | 18*
O=S(=O)(Nc1ccc(Br)cc1)c1cccc(NS(=O)(=O)c2cccs2)c1 | 3 | 37* | 2 | -6 | -12 | 29 | 6.9*
CC(=O)c1sc2nc(-c3ccccc3)cc(C)c2c1N | -8 | 1 | 2 | 2 | 0 | . | .
CCOc1cc(/C=C2\SC(=Nc3ccc(CC)cc3)NC2=O)ccc1OCC(=O)O | 17 | 71* | 0 | 6 | 44 | 47* | 14*
Cc1ccc(C(=O)Nc2sc(C(=O)N(C)C)c(C)c2C#N)cc1 | -1 | -2 | -1 | 0 | -9 | . | .
C=CCN=c1scc(-c2ccco2)n1/N=C/c1ccc(O)c(O)c1O | 20 | 44* | 21 | 3 | 9 | 59* | 29*
Cc1ccc(-n2c(SCC(=O)c3ccc(Br)cc3)nnc2-c2ccncc2)cc1 | . | 3 | . | . | . | . | .
O=C(O)c1cccc(S(=O)(=O)Nc2ccc(OCc3ccccc3)cc2)c1 | -5 | 41* | -1 | 5 | -3 | 17 | 4
SMILES | NadD block | rCAG RNA binder | LMPTP inh | STEP inh | Scp1 inh | rCAG bind conf | DNA CAG counter
COc1cc(OC)cc(C(=O)Nc2ccc(S(=O)(=O)Nc3cnc4ccccc4n3)cc2)c1 | -2 | 64* | 0 | -2 | -13 | 59* | 15*
CC(C)=C1C(=O)NN(c2ccc(F)c(Cl)c2)C1=O | -6 | 83* | 0 | 5 | -3 | 19 | 6.8*
Cc1csc2ncc(C(=O)N3CCc4ccccc43)c(=O)n12 | 4 | 2 | -1 | -2 | -4 | . | .
CCOc1cc(/C=N/NC(=O)Cc2ccc(C(F)(F)F)cc2[N+](=O)[O-])c(Br)cc1OC | 12 | 0 | 0 | -1 | 0 | . | .
Cc1ccc(-n2c(SCC(=O)Nc3ccc(OCc4ccccc4)cc3)nnc2-c2ccccc2)cc1 | . | 7 | . | . | . | . | .
COC(=O)C1=C(C)N(C)C(=NCc2ccc3c(c2)OCO3)NC1c1cccc(F)c1 (centres undefined) | . | 8 | . | . | . | . | .
C=C/C(C)=C/C[C@H]1C(=C)CCC2[C@](C)(C(=O)O)CCC[C@@]21C (some centres undefined) | 15 | . | 2 | -1 | 12 | . | .
CCN1CCN(Cc2ccc(NC(=O)CC3Oc4ccc(C)cc4NC3=O)cc2)CC1 (centres undefined) | -2 | -3 | 0 | -1 | -12 | . | .
CCOc1cccc(-c2nnc(SCC(=O)Nc3ccc4c(c3)OCO4)n2N)c1 | . | 2 | . | . | . | . | .
O=C1NC(=Nc2ccccc2Cl)S/C1=C\c1cccc([N+](=O)[O-])c1 | 5 | 54* | 4 | 2 | -7 | 67* | 26*
O=C(CCc1ccccc1)Nc1cc2c3c(c1)CCC(=O)N3CCC2 | -3 | 42* | 0 | 1 | -5 | 8 | 1
CC(C)CN1C(=O)c2ccc(C(=O)Nc3ccccc3C(=O)O)cc2C1=O | -2 | 56* | 0 | -1 | -19 | 57* | 18*
O=C(CNS(=O)(=O)c1ccc(F)cc1)N1CCN(c2ccccn2)CC1 | . | 1 | . | . | . | . | .
O=C(Nc1sc2c(c1C(=O)O)CCC2)c1cccc(Cl)c1 | -4 | 74* | -1 | 6 | -16 | 53* | 15*
CC(COc1ccccc1C#N)CN1CCC(C(O)(c2ccccc2)c2ccccc2)CC1 (centres undefined) | . | 3 | . | . | . | . | .
NC(=O)c1c(NC(=O)c2ccco2)sc2c1CCC2 | 3 | 5 | 0 | -1 | -8 | . | .
CCCC(=O)Nc1ccc2nc(SCC(=O)Nc3ccc(N4CCOCC4)c(Cl)c3)sc2c1 | 13 | 14 | 2 | 0 | 15 | . | .
CCCCCCC12C(=Cc3cc4c(cc31)OCCO4)c1cc(OC)c(OC)cc1C(CC(=O)O)N2C(=O)OC (centres undefined) | . | 43* | . | . | . | 35* | 7.0*
Cc1ccc(S(=O)(=O)N2[C@@H](c3ccc(F)cc3)C(C(=O)O)=C[C@H]2CC2CCCC2)cc1 | 2 | 51* | 0 | -1 | 4 | 57* | 17*
O=C(CN(CCc1ccccc1)S(=O)(=O)c1ccccc1)N1CCOCC1 | . | 2 | . | . | . | . | .
O=C(NN=Cc1cc(Br)c(O)c(Br)c1)c1ccccc1NS(=O)(=O)c1cccs1 | -1 | 40* | -2 | 7 | -16 | 35* | 10*
Cc1ccc(C(=O)Nn2c(O)c(C=C3N=c4ccccc4=N3)sc2=S)cc1 | 10 | 58* | 2 | -2 | -10 | 40* | 16*
